The conditions of data set [1]: cited from earlier work.
Another data set has as its system P. berghei. Particulars: cited from earlier work.
The nature of another data set: HepG2 cytotoxicity assay. The class given is cell-based, human. Conditions: human, HepG2 cells.
Another data set relates to Plasmodium yoelii. Description: Modified 4-day Peters test, murine malaria. The data set is classed as in vivo, Plasmodium yoelii in mice.
Data set [2] has as its system P. falciparum strain Tm90–C2B. Nature of the data set: SYBR Green growth inhibition assay, P. falciparum Tm90-C2B. The data set is classed as cell-based, Plasmodium falciparum. Particulars: Plasmodium falciparum, TM90, 72 h, read-out: IC50 Tm90–C2B. The procedure, abridged:
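Human erythrocytes (≤28 days old), 2% hematocrit, asynchronous culture at 0.2% initial parasitemia, in RPMI-1640 with HEPES, hypoxanthine, glucose, glutamine and Albumax II. 2-fold serial dilution starting at 20 μM, quadruplicate. Incubated 72 h at 37 °C under 5% O2/5% CO2/90% N2. SYBR Green I dye-detergent added for at least 1 h in the dark; fluorescence read at 497/520 nm, normalized to untreated wells, plotted against log concentration.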

The test system of the next data set is Babesia microti. Particulars: oral; cited from earlier work.
Data set [3] relates to Plasmodium falciparum strain D6. Nature of the data set: SYBR Green growth inhibition assay, P. falciparum D6. The data set is classed as cell-based. Particulars: Plasmodium falciparum, D6, 72 h, read-out: IC50 D6.
The subject of data set [4] is P. falciparum A6 (SB1-A6). Description: SYBR Green growth inhibition assay, P. falciparum A6. The data set is classed as cell-based, Plasmodium falciparum. Conditions: Plasmodium falciparum, 72 h, read-out: IC50 A6. The procedure, abridged: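 Asynchronous parasites grown in human erythrocytes in RPMI-1640 with HEPES, hypoxanthine and Albumax II under 5% O2/5% CO2/90% N2 at 37 °C. Test compound in 2-fold serial dilution from 20 μM, run in quadruplicate, at 2% hematocrit and 0.2% starting parasitemia for 72 h. SYBR Green I lysis dye added for ≥1 h in the dark. Fluorescence read at 497/520 nm, normalized to untreated wells and plotted against log concentration.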

Data set [5] in a line: Murine microsomal stability. The data set is classed as in vitro ADME.
Data set [6] deals with Plasmodium falciparum strain Dd2. Nature of the data set: SYBR Green growth inhibition assay, P. falciparum Dd2. The data set is classed as cell-based. Conditions: Plasmodium falciparum, DD2, 72 h, read-out: IC50 Dd2.
A further data set has as its system Toxoplasma gondii. Particulars: cited from earlier work.
The subject of the next data set is P. falciparum. Particulars: cited from earlier work.
In a further data set the test system is Leishmania donovani. Conditions: read-out: in vitro IC50 Leishmania donovani; cited from earlier work.
The mark [7] stands for this setting: oral gavage days 1–4, parasitemia day 5, mice.

Consider `Cl.N=C(NN=Cc1ccc(Cl)cc1)NN=Cc1ccc(Cl)cc1` [robenidine, 1,3-Bis(p-chlorobenzylideneamino)guanidine hydrochloride, reference compound], for which the absorption entry in [1] is on record as “poorly absorbed”. In addition, in the data set with P. berghei, the “activity in vivo against P. berghei” value is listed as “moderate activity”. 30000 nM corresponded to half-maximal inhibition in “HepG2 cytotoxicity assay” (IC50 at 24 h). Moreover, the “P. yoelii ED50” value in the data set on Plasmodium yoelii (setting [7]) is 1.6 mg/kg/day. In addition, the “P. yoelii ED90” value in the data set on Plasmodium yoelii (setting [7]) was 4.9 mg/kg/day. Moreover, in the data set with Plasmodium yoelii (oral gavage up to 25 mg/kg/day, no parasites at day 30), the “P. yoelii NRD (nonrecrudescence dose, cure dose)” value is listed as over 25 mg/kg/day. Further, the IC50 in [2] was determined as 1320 nM; in [3] it was 324 nM; in data set [4], 410 nM; in [6], 814 nM. The “murine in vivo nonrecrudescence dose Babesia microti” value with Babesia microti is reported as 100 mg/kg/day. For the same compound, the “murine microsomal stability, t1/2” value in [5] (1 μM, 0.5 mg/mL protein, 37 °C, 1 h, NADPH) was 2.6442 h. Also, the intrinsic metabolic clearance (CLint scaled) at 1 μM in [5] (mouse, pooled murine liver microsomes, pH 7.4) amounted to 34.4 mL/min/kg. Besides, the half-life at 1 μM in [5] (mouse, pooled murine liver microsomes, pH 7.4, murine microsomal stability, t1/2, 1 μM, 0.5 mg/mL protein, 37 °C, 1 h, NADPH) is over 2.5 h. In addition, the “in vitro IC50 Toxoplasma gondii” value in the data set with Toxoplasma gondii is 0.03 µg/mL.
Regarding `Cl.Cl.Cl.N=C(N)c1cccc(/C=N/N=C(\N)N/N=C/c2cccc(C(=N)N)c2)c1` [CGP 40215A], the “IC50 value against P. falciparum in vitro” value in the data set with P. falciparum is on record as “low micromolar”. The IC50 in the data set on Leishmania donovani was 18000 nM.

(Values after publication PMC8273112 (ACS Infectious Diseases, 2021).)
